25 compounds from PubChem BioAssay AID463111 (Johns Hopkins Ion Channel Center, 2010) can be followed below.

About 2,800 (0.9%) of roughly 310,000 compounds were called active.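 The calls were made as follows: active = B-score of the integrated calcium signal more than 4 SD below the library mean, with starting fluorescence not abnormally high; inactive = the rest.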 The entries come from a sample that favours actives as a whole.

The nature of this experiment: RGS4 potentiators or activators, primary screen, cell-based, HEK293 M3R inducible RGS4, calcium flux (AID 463111).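 As to B-score: negative B-score means reduced calcium response which marks RGS4 activation or potentiation.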 The following applies: HEK293 M3R/inducible RGS4, carbachol calcium flux Fluo4, at 10 µM; active compounds read low. Summed up:
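System: HEK293 FlpIn-TREx cells, stable M3R, doxycycline-inducible RGS4. Timing: overnight RGS4 induction, 30 min dye load 37 °C, 20 min compound RT. Also added: carbachol, ECmax concentration. Measured by: Fluo4 fluorescence kinetic imaging of calcium. Evaluation: integrated calcium ratio converted to B score.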
(In general: Calcium flux is commonly read through the fluorescence of an indicator in the cells.)
For the compound `O=C(O)CCn1cc(C=C2C(=O)NC(=S)NC2=O)c(-c2cccc(Br)c2)n1`, the B-score entry is “inactive”. Regarding `CCCCn1c(=O)c(C(=O)Nc2ccccc2Cl)c(O)c2ccccc21`, the B-score result was “inactive”. On to `Cc1cccc(OP(=O)(Oc2cccc(C)c2)OC(c2ccccc2)C(F)(F)F)c1` (stereo not given), for which the B-score is -7.67 (active). Take `Cc1ccc(CN2CCCC(C(=O)c3ccc4c(c3)OCO4)C2)cc1C` (stereo not given): the B-score was -7.27 (active). As for `C=CC12CN(C)[C@@H]3C4CO[C@H](C[C@H]41)[C@]1(C(=O)Nc4ccccc41)[C@@H]32` (stereo not given in full), the B-score was -8.82 (active). As to `Cc1ccsc1C(=O)C1CCCN(Cc2ccc(O)cc2)C1` (stereo not given), the B-score entry is “inactive”. For `COc1cccc(CN2CCCC(C(=O)c3ccccc3SC)C2)c1O` (stereo not given), the B-score result was “inactive”. To `CCOc1ccc(C2SCC(=O)Nc3c2c(C)nn3C2CCOC(C)(C)C2)cc1` (stereo not given) belongs “inactive”. For the compound `CCN(CC)P(=O)(Oc1cccc(C)c1)N(CC)CC`, the B-score result was “inactive”. Regarding `O=C(Cc1ccc(Cl)cc1)NCCN1CCN(C(=O)Cc2ccc(Cl)cc2)CC1`, the B-score entry was “inactive”. For `O=C(Nc1cccc(OC(=O)N2CCCCC2)c1)N1CCOCC1` the value was “inactive”; for `CC(C)Oc1cccc(C(=O)C2CCCN(C3CCOCC3)C2)c1` (stereo not given), -7.9 (active). Regarding `OC(Cn1c2ccccc2c2ccccc21)C[n+]1ccccc1` (stereo not given), the B-score entry is “inactive”. For the compound `CCCCCn1c(=O)c(C(=O)NCc2ccccc2)c(O)c2ccccc21`, the B-score result was “inactive”. Regarding `O=C1CC(=O)N(Cc2ccccc2)C(=O)N1CCCCCCN1C(=O)CC(=O)N(Cc2ccccc2)C1=O`, the B-score entry is “inactive”. As to `CCOC(=O)C1(Cc2ccc(Cl)cc2)CCN(C(C)CCn2cccn2)CC1` (stereo not given), the B-score result was “inactive”.

`COc1cc(-n2c(=S)[nH]c3ccc(C)cc3c2=O)c(Cl)cc1Cl`: the B-score result was “inactive”. For the compound `CCCCCn1c(=O)c(C(=O)Nc2c(C)n(C)n(-c3ccccc3)c2=O)c(O)c2ccccc21`, the B-score is -7.47 (active). For `CC(c1ccccc1)(c1ccccc1)c1ccncc1` the value was “inactive”. For `CCNc1nc2[nH]c(=O)c3c(c2s1)OC(N)=C(C#N)C3c1cccs1` (stereo not given), the B-score result was “inactive”. Take `CCC(C)n1c(O)c(/C=N/Nc2nc3c(c(=O)n(C)c(=O)n3C)n2C)c(=O)[nH]c1=S` (stereo not given): the B-score entry is “inactive”.

With `COc1ccc(C(=O)C2CCCN(Cc3ccc(C)s3)C2)cc1OC` (stereo not given), the B-score entry is “inactive”. Turning to `CN1CCN(/N=C/c2c[nH]c3ccccc23)CC1`, the B-score result is “inactive”. For `COc1ccc(-c2nn(CCC#N)cc2C(=O)O)cc1`, the B-score result is “inactive”. For `Cc1cccc(-n2c(O)c(/C=N/N3CCOCC3)c(=O)[nH]c2=S)c1`, the B-score entry is “inactive”.
